Compound activity (PubChem BioAssay)
APJ ag: agonists of human APJ apelin receptor | CHO-K1 APJ PathHunter beta-arrestin, luminescence; 0% DMSO wells, 100% apelin | P35414 | 330,000 compounds, 0.11% hits | activation, % at 20 µM;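 active = activation more than six SD over the plate average, tested at 20 µM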;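 note: 0% = DMSO alone and 100% = apelin-13 at 10 nM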
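system = engineered CHO-K1 APJ arrestin reporter cells | input = 1000 cells per well | timing = overnight seeding, 90 min compound at 25 °C, 1 h detection | measured by = enzyme-fragment complementation luminescence | read-out = beta-arrestin recruitment to APJ as agonist activity, luminescent signal | control set = negative DMSO alone, positive Apelin-13 at 10 nM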
CCR6 antag: CCR6 (human) receptor antagonism; CHO-K1 CCR6 PathHunter beta-arrestin, luminescence, CCL20-stimulated; 340,000 compounds, 0.49% hits; inhibition, % at 20 µM;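 active = compounds whose inhibition of the agonist-driven luminescence signal at 20 µM reaches about 50%, limit read from the data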;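 note: cells stimulated with CCL20 at 14 nM final; plate controls were DMSO with CCL20 for no effect and DMSO without agonist for full effect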
Target sequence (P51684 whole entry, looked up): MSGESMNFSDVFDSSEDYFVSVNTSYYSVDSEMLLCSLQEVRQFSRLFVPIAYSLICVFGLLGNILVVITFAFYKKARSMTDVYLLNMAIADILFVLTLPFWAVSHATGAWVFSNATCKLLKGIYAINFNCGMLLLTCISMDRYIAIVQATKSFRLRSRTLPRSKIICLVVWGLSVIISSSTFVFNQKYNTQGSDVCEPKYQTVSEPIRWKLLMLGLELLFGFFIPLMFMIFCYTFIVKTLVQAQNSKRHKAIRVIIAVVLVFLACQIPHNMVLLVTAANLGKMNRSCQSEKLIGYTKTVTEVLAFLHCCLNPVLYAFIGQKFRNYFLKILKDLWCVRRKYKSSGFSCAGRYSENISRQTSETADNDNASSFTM
EBI2 antag: antagonists of human EBI2 receptor | EBI2 beta-arrestin recruitment, luminescence, 7a,25-OHC stimulated | inhibition, % at 5 µM | 360,000 compounds, 0.81% hits; in the data active = inhibition above about 38%;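 note: enzyme fragment complementation signal reports receptor beta-arrestin coupling in cells; 0% = agonist plus DMSO wells and 100% = wells without agonist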
APJ antagonist: APJ receptor antagonism. P35414. CHO-K1 APJ beta-arrestin complementation, luminescence. inhibition, % at 20 µM. 330,000 compounds, 0.32% hits. AID 2521;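 active = inhibition above about 40% at 20 µM, limit read from the data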;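 note: cells challenged with 10 nM apelin-13 agonist together with compound; plate controls were apelin-13 plus DMSO wells for no effect and DMSO wells lacking apelin-13 for full effect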
CXCR6 block: blocks human CXCR6 beta-arrestin recruitment. CHO-K1 PathHunter CXCR6 beta-arrestin, luminescence. 360,000 compounds, 0.36% hits. AID 602244. O00574. inhibition, % at 20 µM; in the data active = inhibition above about 34%, passing the limit was not always enough;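 note: antagonist mode with CXCL16 agonist at 10 nM final; 0% = 10 nM CXCL16 with DMSO and 100% = unstimulated wells without agonist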
EBI2 conf: EBI2 (human) antagonism, single concentration confirmation | shares compounds with EBI2 antag | AID 651997 | 2,400 compounds, 29% hits | EBI2 beta-arrestin luminescence, 7a,25-OHC antagonism | inhibition, % at 5 µM;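 active = inhibition of at least 50%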
EBI2 agonist: EBI2 agonism counter-screen; shares compounds with EBI2 antag; EBI2-expressing cells, agonist mode, luminescence, 60 min; 0% vehicle, 100% 7α,25-dihydroxycholesterol control; activation, % at 5 µM; 2,400 tested, under 10 active; AID 652000;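 active = activation of at least 50%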
bGal counter: inhibits E. coli beta-galactosidase, counter-screen for EBI2 antagonists; shares compounds with EBI2 antag; purified beta-galactosidase, luminescent Galacton Star, 15 min; inhibition, % at 5 µM; 2,400 compounds, 1% hits;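 active = replicate-average signal at least 3 plate SD below neutral wells, shown as high inhibition, flagging enzyme-inhibiting false positives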;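 note: 0% = DMSO wells with enzyme and 100% = wells lacking enzyme; higher means stronger loss of beta-gal luminescence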
Active calls of the source: *; / = no result given. Hits are enriched below; roughly 1.5% of the tested compounds scored in any of these assays.

SMILES | APJ ag | CCR6 antag | EBI2 antag | APJ antagonist | CXCR6 block | EBI2 conf | EBI2 agonist | bGal counter
Cc1cccc(OCCNc2cc(N3CCOCC3)ccc2[N+](=O)[O-])c1 | 0 | 22 | 64* | 1 | 8 | 48 | 1 | 9
COc1ccc(C(=O)NCCS(=O)(=O)N(C)C2CCCCC2)cc1 | -2 | -2 | -3 | 11 | 7 | / | / | /
O=C(CSc1ccc2ccccc2n1)N1CCC(c2noc3ccc(F)cc23)CC1 | -3 | -2 | 38* | 1 | -8 | 2 | 2 | 3
CC(C)(C)C(=O)N1CCN(c2ccc(Cl)cc2[N+](=O)[O-])CC1 | -3 | 9 | 12 | 27 | 1 | / | / | /
CC(=O)c1nn(-c2ccc(Br)cc2)cc1C(=O)c1ccccc1 | -5 | 5 | 52* | 10 | -1 | 43 | 0 | 8
COc1ccc(N2CCN(C(=O)COc3ccc4ccccc4c3)CC2)cc1 | -2 | -2 | 85* | 21 | 4 | 35 | 1 | 5
COc1cccc(C(N)c2nc(-c3csc4ccccc34)cs2)c1 (stereo unspecified) | / | / | 2 | / | -8 | / | / | /
Cc1ccc(OCCNC(=O)Cc2ccc(F)cc2)cc1 | -4 | 6 | 50* | 11 | 0 | 44 | 1 | 5
CCOC(=O)C1=CCN(S(=O)(=O)c2ccccc2Cl)C1c1cccc(C)c1 (stereo unspecified) | / | / | 40* | / | 1 | 25 | 0 | 8
COc1ccc(-c2cc(C(=O)N3CCN(c4ccccc4)CC3)no2)cc1 | 0 | 7 | 33 | -3 | 0 | / | / | /
COc1ccc(OCC(=O)Nc2ccc(N3CCOCC3)cc2)cc1 | 4 | 0 | 84* | 12 | 7 | 79* | -1 | -6
O=C(CSc1ccc2c(c1)OCCO2)NCCc1ccc(Cl)cc1Cl | 0 | 4 | 63* | -20 | -2 | 27 | 0 | -12
Nc1nc(SCC(=O)Nc2ccc([N+](=O)[O-])cc2)[nH]c(=O)c1NC(=O)c1ccc(Br)cc1 | 1 | 7 | 4 | 16 | -1 | / | / | /
O=C(Nc1cnn(Cc2ccc(F)cc2)c1)C(c1ccccc1)c1ccccc1 | -1 | 9 | 73* | 6 | 8 | 38 | 2 | -1
O=C1C=C(c2ccc(Cl)nc2)C[C@@H](c2ccc3c(c2)OCO3)C1 | -3 | 6 | 8 | 4 | 2 | / | / | /
COc1cccc(OCCNC(=O)c2cc([N+](=O)[O-])cc([N+](=O)[O-])c2)c1 | 3 | -7 | -4 | -15 | -6 | / | / | /
COc1ccccc1N1CCN(C(=O)c2cc(-c3ccc(Cl)cc3)on2)CC1 | -3 | 0 | 58* | -15 | 8 | 41 | 0 | 4
C[C@@H]1CN([C@H](C)CO)C(=O)c2cccc(NC(=O)NC3CCCCC3)c2O[C@@H]1CN(C)C(=O)Nc1ccc(C(F)(F)F)cc1 | -1 | -1 | 72* | 0 | -6 | 46 | -1 | -11
COc1cc(NC(=O)c2sc(C)nc2C)c(OC)cc1NC(=O)c1ccccc1 | 0 | 0 | -5 | -14 | -8 | / | / | /
O=C(COC(=O)C1CC(O)CN1S(=O)(=O)c1ccc(Cl)cc1)c1ccccc1 (stereo unspecified) | -3 | 1 | -2 | -7 | 0 | / | / | /
Cc1ccc(-n2ncc3c(SCC(N)=O)ncnc32)cc1C | 0 | 6 | -3 | 5 | -8 | / | / | /
Cc1cccc(C)c1NC(=O)C(=O)NCCOc1ccc(Cl)cc1 | -3 | -10 | 51* | 8 | -2 | 25 | 1 | 4
Cc1ccc(Cl)cc1N1CCN(C(=O)COc2ccc3c(c2)CCC3)CC1 | -2 | 10 | 78* | 10 | -1 | 42 | -1 | -13
COc1ccc(OCC(=O)N/N=C/c2cccc3cccnc23)cc1 | 2 | 8 | 2 | -18 | 3 | / | / | /
CCOc1ccc(OCC)c(NC(=O)CSc2nnc(C3CC3)n2CC)c1 | 1 | 10 | 3 | 19 | -10 | / | / | /
SMILES | APJ ag | CCR6 antag | EBI2 antag | APJ antagonist | CXCR6 block | EBI2 conf | EBI2 agonist | bGal counter
CC1(C)OC2CC3C4CC(F)C5=CC(=O)C=CC5(C)C4(F)C(O)CC3(C)C2(C(=O)CO)O1 (stereo unspecified) | 1 | 8 | -2 | -6 | -5 | / | / | /
CC[C@H]1c2[nH]c3ccccc3c2C[C@@H]2C(=O)N(c3ccc(F)cc3)C(=O)N21 | -2 | 9 | 49* | -77 | -10 | 10 | 0 | -10
CN(C)c1ccc(C(=O)/C=C/c2ccc(Br)cc2)cc1 | 0 | 14 | 86* | -10 | 8 | 64* | -1 | -21
O=C1C=C(c2ccc(OC(F)(F)F)cc2)C[C@@H](c2ccc(F)cc2)C1 | -3 | 12 | 52* | 7 | 3 | 38 | 0 | -8
O=C(CN1CCN(S(=O)(=O)c2ccc(Br)cc2)CC1)N/N=C/c1ccc(Br)s1 | 0 | 9 | 65* | -3 | -4 | 44 | -1 | -10
CCCCCCCCN1C(=O)[C@H](CC(=O)NCc2cccc(C(F)(F)F)c2)C[C@@]2(C(=O)OCC)CCC=C12 | / | / | 14 | / | / | / | / | /
COc1cc(-c2nc3ccc(C)cn3c2NCc2ccccc2)ccc1-c1cccc(Cl)c1 | -3 | 14 | 80* | 20 | 8 | 66* | 1 | -5
Cn1nnc2c(sc3nc(N4CCOCC4)c4c(c32)CCCC4)c1=O | -4 | 3 | 49* | 13 | 9 | 38 | -1 | -19
COc1ccccc1-c1cc(C(=O)N2CCN(c3ccccc3OC)CC2)no1 | -1 | -5 | 18 | 11 | -1 | / | / | /
CC(C)(C)C1CCN2CCCC(c3ccccc3)(C1)C2=O (stereo unspecified) | / | / | 0 | / | 13 | / | / | /
CC(C)c1ccc(/C=C2\SC(=O)N(CC(=O)NCCCn3ccnc3)C2=O)cc1 | 8 | 0 | -2 | 6 | -5 | / | / | /
CCOc1cc(/C=C(\C#N)C(=O)Nc2ccccc2C(=O)O)ccc1OC(=O)c1ccc(C)cc1 | / | 6 | -13 | / | -3 | / | / | /
Cc1ccc(SCC(=O)OCC(=O)N2CCN(C(=O)c3ccco3)CC2)c(C)c1 | -4 | 4 | 0 | 10 | 0 | / | / | /
O=C(COc1ccc2ccccc2c1)N1CCN(C(=O)c2cccnc2)CC1 | 2 | 5 | 78* | 2 | -4 | 64* | -1 | -16
CC(Nc1cccc2ccccc12)C(=O)N/N=C/c1ccc([N+](=O)[O-])cc1 (stereo unspecified) | 0 | 13 | 3 | -36 | -13 | / | / | /
CCOc1ccc(NC(=S)N2CCC(C(O)(c3ccccc3)c3ccccc3)CC2)cc1 | 2 | 9 | 44* | -14 | 2 | 2 | -1 | -8
Cc1cc(C(=O)CCC(=O)N(C)CC(=O)Nc2ccc(OC(F)(F)F)cc2)c(C)s1 | -3 | 8 | 14 | 17 | -3 | / | / | /
